Assay results reported in ChEMBL document CHEMBL2040809, “Synthesis and biological activity evaluation of cytidine-5'-deoxy-5-fluoro-N-[(alkoxy/aryloxy)] carbonyl-cyclic 2',3'-carbonates” (Eur J Med Chem, 2012).
In brackets after ≈: the same amount, converted by molar mass.

Experiments:
[1] = test system: NCI-H69; experiment: Cytotoxicity against human NCI-H69 cells after 3 days MTT assay; assay type: functional, cell-based; conditions: NCI-H69, 72 h
In short: (§1)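 Cells held as monolayers in DMEM with 10% supplement. Seeded in 96-well plates on day 0 at densities set by doubling time: 1 × 10⁴/mL for HeLa and NCI-69, 2 × 10⁴/mL for MCF-7, 3 × 10⁴/mL for PZ-HPV-7. Five dilutions (10⁻⁸–5 × 10⁻⁶ mol/l), freshly prepared, added for 72 h. Growth read by MTT (succinate dehydrogenase activity); IC50 derived.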

[2] = Cytotoxicity against human PZ-HPV-7 cells after 3 days MTT assay; assay type: functional, cell-based; conditions: 72 h; in short: as §1
[3] = test system: MCF7; experiment: Cytotoxicity against human MCF7 cells after 3 days MTT assay; assay type: functional, cell-based; conditions: MCF7, 72 h; in short: as §1
[4] = test system: HeLa; experiment: Cytotoxicity against human HeLa cells after 3 days MTT assay; assay type: functional, cell-based; conditions: 72 h; in short: as §1
[5] = test system: Salmonella typhimurium; experiment: Mutagenic activity in Salmonella typhimurium TA1535 at 0.312 to 5 mg/plate preincubated for 20 mins before addition in presence of liver S9 mixture; assay type: toxicity, organism-based; conditions: salmonella enterica subsp. enterica serovar typhimurium
In short: (§2)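 Pre-incubation trial (Trial II) with histidine-dependent auxotrophs. Test solution is pre-incubated with bacterial suspension and S9 mix (10% v/v) or substitution buffer before plating on selective agar. Revertant colonies are counted against the concurrent vehicle control. Triplicate plates per dose and per control (negative, vehicle, positive reference mutagens).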

[6] = test system: Salmonella typhimurium; experiment: Mutagenic activity in Salmonella typhimurium TA1535 at 0.312 to 5 mg/plate preincubated for 20 mins before addition in absence of liver S9 mixture; assay type: toxicity, organism-based; conditions: salmonella enterica subsp. enterica serovar typhimurium; in short: as §2
[7] = test system: Salmonella typhimurium; experiment: Mutagenic activity in Salmonella typhimurium TA1537 at 0.312 to 5 mg/plate preincubated for 20 mins before addition in presence of liver S9 mixture; assay type: toxicity, organism-based; conditions: salmonella enterica subsp. enterica serovar typhimurium; in short: as §2
[8] = test system: Salmonella typhimurium; experiment: Mutagenic activity in Salmonella typhimurium TA1537 at 0.312 to 5 mg/plate preincubated for 20 mins before addition in absence of liver S9 mixture; assay type: toxicity, organism-based; conditions: salmonella enterica subsp. enterica serovar typhimurium; in short: as §2
[9] = test system: Salmonella typhimurium; experiment: Mutagenic activity in Salmonella typhimurium TA98 at 0.312 to 5 mg/plate preincubated for 20 mins before addition in presence of liver S9 mixture; assay type: toxicity, organism-based; conditions: salmonella enterica subsp. enterica serovar typhimurium; in short: as §2
[10] = test system: Salmonella typhimurium; experiment: Mutagenic activity in Salmonella typhimurium TA98 at 0.312 to 5 mg/plate preincubated for 20 mins before addition in absence of liver S9 mixture; assay type: toxicity, organism-based; conditions: salmonella enterica subsp. enterica serovar typhimurium; in short: as §2
[11] = test system: Salmonella typhimurium; experiment: Mutagenic activity in Salmonella typhimurium TA100 at 0.312 to 5 mg/plate preincubated for 20 mins before addition in presence of liver S9 mixture; assay type: toxicity, organism-based; conditions: salmonella enterica subsp. enterica serovar typhimurium; in short: as §2
[12] = test system: Salmonella typhimurium; experiment: Mutagenic activity in Salmonella typhimurium TA100 at 0.312 to 5 mg/plate preincubated for 20 mins before addition in absence of liver S9 mixture; assay type: toxicity, organism-based; conditions: salmonella enterica subsp. enterica serovar typhimurium; in short: as §2
[13] = test system: Salmonella typhimurium; experiment: Mutagenic activity in Salmonella typhimurium TA102 at 0.312 to 5 mg/plate preincubated for 20 mins before addition in presence of liver S9 mixture; assay type: toxicity, organism-based; conditions: salmonella enterica subsp. enterica serovar typhimurium; in short: as §2
[14] = test system: Salmonella typhimurium; experiment: Mutagenic activity in Salmonella typhimurium TA1535 at 0.312 to 5 mg/plate measured after incubation of upside down for 48 hrs in presence of liver S9 mixture; assay type: toxicity, organism-based; conditions: salmonella enterica subsp. enterica serovar typhimurium, s9, 48 h
In short: (§3)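 Plate incorporation trial (Trial I) with histidine-dependent auxotrophs. Revertant colonies are counted against the concurrent vehicle control. Each dose and each control, including negative, vehicle and positive reference mutagens, run in triplicate plates.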

[15] = test system: Salmonella typhimurium; experiment: Mutagenic activity in Salmonella typhimurium TA1535 at 0.312 to 5 mg/plate measured after incubation of upside down for 48 hrs in absence of liver S9 mixture; assay type: toxicity, organism-based; conditions: salmonella enterica subsp. enterica serovar typhimurium; in short: as §3
[16] = test system: Salmonella typhimurium; experiment: Mutagenic activity in Salmonella typhimurium TA1537 at 0.312 to 5 mg/plate measured after incubation of upside down for 48 hrs in presence of liver S9 mixture; assay type: toxicity, organism-based; conditions: salmonella enterica subsp. enterica serovar typhimurium, s9, 48 h; in short: as §3
[17] = test system: Salmonella typhimurium; experiment: Mutagenic activity in Salmonella typhimurium TA1537 at 0.312 to 5 mg/plate measured after incubation of upside down for 48 hrs in absence of liver S9 mixture; assay type: toxicity, organism-based; conditions: salmonella enterica subsp. enterica serovar typhimurium; in short: as §3
[18] = test system: Salmonella typhimurium; experiment: Mutagenic activity in Salmonella typhimurium TA98 at 0.312 to 5 mg/plate measured after incubation of upside down for 48 hrs in presence of liver S9 mixture; assay type: toxicity, organism-based; conditions: salmonella enterica subsp. enterica serovar typhimurium, s9, 48 h; in short: as §3
[19] = test system: Salmonella typhimurium; experiment: Mutagenic activity in Salmonella typhimurium TA98 at 0.312 to 5 mg/plate measured after incubation of upside down for 48 hrs in absence of liver S9 mixture; assay type: toxicity, organism-based; conditions: salmonella enterica subsp. enterica serovar typhimurium; in short: as §3
[20] = test system: Salmonella typhimurium; experiment: Mutagenic activity in Salmonella typhimurium TA100 at 0.312 to 5 mg/plate measured after incubation of upside down for 48 hrs in presence of liver S9 mixture; assay type: toxicity, organism-based; conditions: salmonella enterica subsp. enterica serovar typhimurium, s9, 48 h; in short: as §3
[21] = test system: Salmonella typhimurium; experiment: Mutagenic activity in Salmonella typhimurium TA100 at 0.312 to 5 mg/plate measured after incubation of upside down for 48 hrs in absence of liver S9 mixture; assay type: toxicity, organism-based; conditions: salmonella enterica subsp. enterica serovar typhimurium; in short: as §3
[22] = test system: Salmonella typhimurium; experiment: Mutagenic activity in Salmonella typhimurium TA102 at 0.312 to 5 mg/plate measured after incubation of upside down for 48 hrs in presence of liver S9 mixture; assay type: toxicity, organism-based; conditions: salmonella enterica subsp. enterica serovar typhimurium, s9, 48 h; in short: as §3
[23] = test system: Salmonella typhimurium; experiment: Mutagenic activity in Salmonella typhimurium TA102 at 0.312 to 5 mg/plate preincubated for 20 mins before addition in absence of liver S9 mixture; assay type: toxicity, organism-based; conditions: salmonella enterica subsp. enterica serovar typhimurium; in short: as §2
[24] = test system: Salmonella typhimurium; experiment: Mutagenic activity in Salmonella typhimurium TA102 at 0.312 to 5 mg/plate measured after incubation of upside down for 48 hrs in absence of liver S9 mixture; assay type: toxicity, organism-based; conditions: salmonella enterica subsp. enterica serovar typhimurium; in short: as §3
[25] = Toxicity in po dosed BDF-1 mouse; assay type: organism-based; conditions: in vivo
[26] = Toxicity in po dosed BDF-1 mouse administered qd for 28 days; assay type: organism-based; conditions: in vivo
[27] = test system: L1210; experiment: Antitumor activity against mouse L1210 cells xenografted in BDF-1 mouse assessed as increase in mean survival time at 0.16 mmol/kg, po administered 5 days in a week for 3 weeks
[28] = test system: L1210; experiment: Antitumor activity against mouse L1210 cells xenografted in BDF-1 mouse assessed as increase in mean survival time at 0.080 mmol/kg, po administered 5 days in a week for 3 weeks

SMILES	IC50 [1]	IC50 [2]	IC50 [3]	IC50 [4]	Activity [5]	Activity [6]	Activity [7]	Activity [8]	Activity [9]	Activity [10]	Activity [11]	Activity [12]	Activity [13]	Activity [14]	Activity [15]	Activity [16]	Activity [17]	Activity [18]	Activity [19]	Activity [20]	other results
C[C@H]1O[C@@H](n2cc(F)c(NC(=O)Oc3ccc([N+](=O)[O-])cc3)nc2=O)[C@H](O)[C@@H]1O	100 µg/mL (≈ 244 µM)	90 µg/mL (≈ 219 µM)	180 µg/mL (≈ 439 µM)	0.01 µg/mL (≈ 0.0244 µM)	Non-toxic	Non-toxic	Non-toxic	Non-toxic	Non-toxic	Non-toxic	Non-toxic	Non-toxic	Non-toxic	Non-toxic	Non-toxic	Non-toxic	Non-toxic	Non-toxic	Non-toxic	Non-toxic	Activity [21]: Non-toxic; Activity [22]: Non-toxic; Activity [23]: Non-toxic; Activity [24]: Non-toxic
CC(C)CCOC(=O)Nc1nc(=O)n([C@@H]2O[C@H](C)[C@H]3OC(=O)O[C@H]32)cc1F	310 µg/mL (≈ 804 µM)	350 µg/mL (≈ 908 µM)	100 µg/mL (≈ 260 µM)	0.13 µg/mL (≈ 0.337 µM)	Non-toxic	Non-toxic	Non-toxic	Non-toxic	Non-toxic	Non-toxic	Non-toxic	Non-toxic	Non-toxic	Non-toxic	Non-toxic	Non-toxic	Non-toxic	Non-toxic	Non-toxic	Non-toxic	Activity [21]: Non-toxic; Activity [22]: Non-toxic; Activity [23]: Non-toxic; Activity [24]: Non-toxic
C[C@H]1O[C@@H](n2cc(F)c(NC(=O)Oc3ccc([N+](=O)[O-])cc3)nc2=O)[C@@H]2OC(=O)O[C@@H]21	30 µg/mL (≈ 68.8 µM)	6 µg/mL (≈ 13.8 µM)	6 µg/mL (≈ 13.8 µM)	0.03 µg/mL (≈ 0.0688 µM)	Non-toxic	Non-toxic	Non-toxic	Non-toxic	Non-toxic	Non-toxic	Non-toxic	Non-toxic	Non-toxic	Non-toxic	Non-toxic	Non-toxic	Non-toxic	Non-toxic	Non-toxic	Non-toxic	Activity [21]: Non-toxic; Activity [22]: Non-toxic; Activity [23]: Non-toxic; Activity [24]: Non-toxic; LD50 [25]: 2000 mg/kg; LD50 at 672 h [26]: 200 mg/kg; MST [27]: 23.4 days; MST [28]: 27.1 days
C[C@H]1O[C@@H](n2cc(F)c(NC(=O)Oc3ccc(Cl)cc3)nc2=O)[C@@H]2OC(=O)O[C@@H]21	3 µg/mL (≈ 7.05 µM)	3 µg/mL (≈ 7.05 µM)	30 µg/mL (≈ 70.5 µM)	0.006 µg/mL (≈ 0.0141 µM)																	LD50 [25]: 2000 mg/kg; LD50 at 672 h [26]: 200 mg/kg; MST [27]: 23.7 days; MST [28]: 26.3 days
